CR mimetic SO: lowers age-related superoxide in aged yeast cells. superoxide response (% of plate mean), % at 10 µM. S. cerevisiae aged cells, superoxide DHE fluorescence; stronger effect = lower value. actives 0.18% (n = 330,000);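 active = superoxide response under a set limit, about three screen SD below normal, cut at about 65% in these data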;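 also: yeast aged for seven days with compound at 30 °C before DHE staining; 100% = average MFI of all compound-treated wells on the plate with controls excluded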
TRPC4 inh: inhibitors of mouse TRPC4 channel; actives 0.39% (n = 300,000); AID 2247; Q9QUQ5; B-score at 10 µM; HEK293 TRPC4beta/mu-opioid, DAMGO-evoked Fluo4 calcium flux; stronger effect = lower value;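 active = B-score over 3 SD under the library average, no early fluorescence shift, positive overall ratio signal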
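Assay system – HEK293 line stably carrying TRPC4beta and mu-opioid receptor · Doses – single dose · Detection – Fluo4 calcium-dye fluorescence, kinetic read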
TRPC4 act: activators of mouse TRPC4 channel. HEK293 TRPC4beta/mu-opioid, Fluo4 calcium fluorescence; stronger effect = higher value. B-score at 10 µM. actives 0.49% (n = 310,000);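 active = B-score above 5 SD of library B-scores, and initial fluorescence ratio not above library mean plus 5 SD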;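 also: positive B-score marks a calcium rise read as TRPC4 activation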
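System – HEK293 cells stably co-expressing mouse TRPC4beta and mu-opioid receptor · Signal – Fluo4 calcium-sensitive dye fluorescence, kinetic, 1 Hz baseline · Benchmarks – buffer (low) and maximal DAMGO (high) · Read-out – B score of integrated fluorescence ratio per well · Incubation – dye loading 45 min room temperature, 110 s kinetic read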
TRPC6 inhibitor: blocks the mouse TRPC6 cation channel. B-score at 10 µM. HEK293-TRPC6, membrane potential dye, ACh-evoked depolarization; stronger effect = lower value. Q61143. actives 1.1% (n = 310,000);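 active = B-score under library mean minus 3 SD, initial fluorescence not abnormally high, positive integrated signal ratio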;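 also: B-score derived from integrated fluorescence ratio over the kinetic read; more negative B-score means stronger inhibition of depolarization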
TRPC6 activator: activates the mouse TRPC6 cation channel; B-score at 10 µM; AID 2550; Q61143; actives 0.13% (n = 310,000); HEK293-TRPC6 membrane potential dye fluorescence; stronger effect = higher value;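 active = B-score of the integrated fluorescence ratio above library mean plus 3 SD, and starting fluorescence ratio within library mean plus 5 SD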;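 also: higher score means more depolarization so channel activation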
TRPC4 PAM: allosterically enhances the mouse TRPC4 cation channel; HEK293 TRPC4beta/mu-opioid, DAMGO EC20, Fluo-4 Ca2+ flux; stronger effect = higher value; Q9QUQ5; actives 0.42% (n = 310,000); AID 2227; B-score at 10 µM;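 active = B-score of calcium response area above 5 SD of library B-scores, with initial fluorescence ratio within 5 SD of library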;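 also: B-score of integrated fluorescence ratio over time as area under calcium response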
CR mimetic CP: yeast aging superoxide inhibition, cherry pick confirmation | shares compounds with CR mimetic SO | S. cerevisiae aging, superoxide DHE fluorescence; stronger effect = lower value | superoxide response (% of plate), % at 10 µM | actives 1% (n = 850) | AID 434994;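 active = superoxide signal below 65% of the plate average of sample wells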;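 also: cells aged with compound for 7 days at 30 degrees C before staining; 100% equals mean DHE fluorescence of all compound wells on the plate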
DHE counter: DHE fluorescence interference, counter-screen artifact; shares compounds with CR mimetic SO; S. cerevisiae BY4741, flow cytometry; stronger effect = lower value; fluorescence response, % at 10 µM; 850 tested, under 10 active; AID 435000;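 active = fluorescence response below 15%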;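 also: percent of the mean fluorescence averaged over all compound wells on the plate; lower means stronger quenching of DHE signal or ROS scavenging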
An asterisk follows results filed as active; i = inactive; . = no result shown. In the library only some 2.3% were active in any assay of this set; here they are far more common.

SMILES	CR mimetic SO	TRPC4 inh	TRPC4 act	TRPC6 inhibitor	TRPC6 activator	TRPC4 PAM	CR mimetic CP	DHE counter
COc1ccc(CNC(=O)C2CCN(S(=O)(=O)N3CCC4(CC3)OCCO4)CC2)c(OC)c1	63*	i	i	i	i	i	112	132
COc1ccc(/C=C2\SC(N3CCCCC3)=NC2=O)cc1	55*	i	i	i	i	i	98	99
CN1CCN(CC(O)Cn2c3ccccc3c3ccccc32)CC1 (stereo not given)	93	i	i	i	i	i	.	.
Cn1c(=S)[nH]c(=O)c2ncc(=O)[nH]c21	63*	i	i	i	i	i	103	91
COc1ccc(-c2c(C(=O)O)nc3ccccc3c2C(=O)O)cc1	62*	i	i	i	i	i	110	99
Cc1oc2c(C)c3oc(=O)c(CCC(=O)NCCCN4CCCC4=O)c(C)c3cc2c1C	86	i	i	i	i	i	.	.
COc1ccccc1C(=O)N1CCC(N2CCN(c3ccccc3OC)CC2)CC1	90	i	i	i	i	i	.	.
CCCCCCCCCCCCN1[C@@H](CC(C)=O)c2cc(F)ccc2S1(=O)=O	106	i	i	i	i	i	.	.
Cn1c(=O)c2[nH]c(N3CCCCC3)nc2n(C)c1=O	65*	i	i	i	i	i	80	90
O=[N+]([O-])c1ccc(CN2CCCCCC2)cc1	102	i	i	i	i	i	.	.
COCCCNC(=O)CC1C[C@H](C(=O)N2CCOCC2)[C@@]2(C)c3[nH]c4ccc(OC)cc4c3CCN2C1=O (stereo not given in full)	111	.	.	.	.	.	.	.
Cc1ccc(CCN2CC(C(=O)N3CCN(c4ccc(F)cc4)CC3)CC2=O)cc1 (stereo not given)	113	i	i	i	i	i	.	.
CC(C)NS(=O)(=O)c1ccc(CCC(=O)Nc2ccc3c(c2)OCCO3)cc1	90	i	i	i	i	i	.	.
CCCCCCNC(=O)CC(c1ccccc1)c1cc(Br)ccc1O (stereo not given)	120	i	i	i	i	i	.	.
Nc1nn(-c2ccccc2)c2ccc([N+](=O)[O-])cc12	107	i	i	i	i	i	.	.
OCCCNc1nc(-c2ccc(Cl)cc2)nnc1-c1ccc(Br)cc1	92	i	i	i	i	i	.	.
O=C(CSc1ccc(-c2ccccn2)nn1)Nc1ccc(F)cc1F	108	i	i	i	i	i	103	106
CCN1CCc2nc(N)sc2C1	65*	i	i	i	i	i	112	109
CC1C/C(=N/NC(=O)c2ccc(CSc3nc4ccccc4[nH]3)cc2)CC(C)(C)C1 (stereo not given)	83	i	i	i	i	i	.	.
C=CCNS(=O)(=O)c1ccc(OCC(=O)OC)cc1	106	i	i	i	i	i	.	.
CN1/C(=C\C=O)C(C)(C)c2ccccc21	98	i	i	i	i	i	.	.
O=C(NC(=S)NNC(=O)c1ccccc1O)c1ccco1	57*	i	i	i	i	i	93	111
CN(CC(=O)Nc1ccc(Cl)c(C(F)(F)F)c1)Cc1cc(=O)n2ccsc2n1	92	i	i	i	i	i	.	.
Cc1cc(Br)ccc1NC(=O)CN1CCN(c2ccccn2)CC1	106	i	i	i	i	i	96	91
COc1ccc(NC(=O)c2ccc(S(=O)(=O)N3CCOCC3)o2)cc1	64*	i	i	i	i	i	95	91
SMILES	CR mimetic SO	TRPC4 inh	TRPC4 act	TRPC6 inhibitor	TRPC6 activator	TRPC4 PAM	CR mimetic CP	DHE counter
COc1cc(NC(=O)CSc2nnc3n2C(C)(C)Cc2ccccc2-3)cc(OC)c1	65*	i	i	i	i	i	102	107
Cc1cccn2c(=O)c3cc(C#N)c(=NC(=O)c4ccccc4)n(Cc4ccco4)c3nc12	96	i	i	i	i	i	.	.
O=C(CSc1nc2ccccc2o1)N1CCN(S(=O)(=O)c2ccc3ccccc3c2)CC1	64*	i	i	i	i	i	111	117
O=C(CNC(=O)C1CCCCC1)NC1=NCCS1	81	i	i	i	i	i	.	.
CCN(CC)c1ccc(NC(=O)CCc2nnc3ccc(N4CCCC4)nn23)c(C)c1	79	i	i	i	i	i	.	.
COc1ccc(C2(c3ccc(OC(C)=O)cc3OC(C)=O)CC(c3ccccc3)NC(=S)N2)cc1 (stereo not given)	61*	i	i	i	i	i	120	123
CC(C)CN1CCC(=O)N([C@H](CSc2ccccc2)Cc2ccccc2)CC1	95	.	i	i	i	i	.	.
O=C1CC(c2ccsc2)c2ccc3ccccc3c2N1 (stereo not given)	121	i	i	i	i	i	.	.
COc1ccc(NC(=O)c2cc(-c3ccco3)nc3ccccc23)cn1	113	.	.	.	.	.	.	.
COc1ccc(CNC(=O)c2cc3ccccc3oc2=O)cc1	63*	i	i	i	i	i	96	93
CC(C)n1c2ccccc2c2cc([N+](=O)[O-])ccc21	96	i	i	i	i	i	100	110
Cc1cccc2c(CC(=O)O)noc12	97	i	i	i	i	i	.	.
O=C1c2c(O)ccc(O)c2C(=O)c2c(NCCNCCO)ccc(NCCNCCO)c21	33*	.	.	.	.	.	46*	14*
CCCc1cc(C(=O)Nc2cccc([N+](=O)[O-])c2)cs1	65*	i	i	i	i	i	95	98
CCN(CC)S(=O)(=O)c1ccc(N2CCCC2)c(NC(=O)Cc2c(F)cccc2Cl)c1	100	i	i	i	i	i	102	93
CN(C(=O)CN1CCN(c2ccc([N+](=O)[O-])cn2)CC1)c1ccccc1	130	i	i	i	i	i	96	103
CCn1c(SCCN2CCOCC2)nc2c1c(=O)n(C)c(=O)n2C	104	i	i	i	i	i	.	.
Cc1ccc2[nH]c(=O)c(CN(CCCN(C)C)C(=S)NCCc3ccccc3)cc2c1	110	i	i	i	i	i	.	.
[O-][n+]1c2ccccc2[n+]([O-])c2cc(O)ccc21	51*	i	i	i	i	i	61*	90
